Consider 2 compounds from ChEMBL document CHEMBL1153607, “Synthesis and anti-tumor activities of some new pyridines and pyrazolo[1,5-a]pyrimidines” (Eur J Med Chem, 2009).

What all share (type): functional, cell-based
For one experiment, the system named is HepG2. As to the kind of experiment: Antitumor activity against human HepG2 cells after 48 hrs by SRB assay. The following applies: HepG2, 48 h. The essentials:
(§1)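 Cells seeded at 10⁴/well and left overnight to attach, then exposed to compound for 48 h at 37 °C, 5% CO₂, in triplicate wells per dose. Cells were fixed and stained with sulforhodamine B in acetic acid, washed four times with 1% acetic acid, and bound dye was extracted with tris–EDTA. Absorbance was read on an ELISA reader. IC50 (50% growth inhibition) was taken from the survival curve.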

The test system of experiment [1] is MCF7. As to the kind of experiment: Antitumor activity against human MCF7 cells after 48 hrs by SRB assay. As to conditions: MCF7, 48 h. In short, it runs like this:
as §1

Experiment [2] deals with HCT-116. As to the kind of experiment: Antitumor activity against human HCT116 cells after 48 hrs by SRB assay. As to conditions: HCT-116, 48 h. The essentials: as §1
Experiment [3] relates to HeLa. Description: Antitumor activity against human HeLa cells after 48 hrs by SRB assay. In short, it runs like this:
as §1

For experiment [4], the system named is MCF7. Description: Antitumor activity against human MCF7 cells assessed as decrease in survival fraction at 1 ug/ml by SRB assay. The essentials:
(§2)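 Monolayers seeded at 10⁴ cells/well were allowed to attach overnight, then treated with compound for 48 h at 37 °C, 5% CO₂, with triplicate wells per dose. Cells were fixed and stained with sulforhodamine B, washed with 1% acetic acid, and dye was solubilised in tris–EDTA before absorbance reading. Surviving fraction was plotted against compound concentration for each cell line.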

Experiment [5] deals with MCF7. As to the kind of experiment: Antitumor activity against human MCF7 cells assessed as decrease in survival fraction at > 1 ug/ml by SRB assay. In short, it runs like this:
as §2

In experiment [6] the test system is MCF7. Description: Antitumor activity against human MCF7 cells assessed as decrease in survival fraction at > 2.5 ug/ml by SRB assay. In short, it runs like this:
as §2

Experiment [7] deals with HCT-116. As to the kind of experiment: Antitumor activity against human HCT116 cells assessed as decrease in survival fraction at 1 ug/ml by SRB assay. In short, it runs like this: as §2
Experiment [8] has as its system HeLa. Description: Antitumor activity against human HeLa cells assessed as decrease in survival fraction at 1 ug/ml by SRB assay. In short, it runs like this:
as §2

Values after ≈ are worked out from the molar mass of the structure shown. Active and inactive are the calls of the source. The calls are words filed in the database; no cut-off is given here.

On to `O=C(Nc1ccc(Cl)cc1)c1c(Nc2ccccc2)nn2ccc(-c3ccc4ccccc4c3)nc12`, for which the IC50 in the experiment on HepG2 is 1.88 µg/mL (≈ 3.84 µM); with MCF7 [1] it was 0.74 µg/mL (≈ 1.51 µM); in the experiment with HCT-116 [2] it was 0.54 µg/mL (≈ 1.1 µM); in the experiment with HeLa [3] it was 0.4 µg/mL (≈ 0.816 µM). For the same compound, the outcome in the experiment on MCF7 [4], with MCF7 [5], in the experiment on MCF7 [6], in the experiment with HCT-116 [7] and in the experiment on HeLa [8] was Active.
`N#Cc1ccc(-c2ccc3ccccc3c2)[nH]c1=S`: the IC50 in the experiment with HepG2 was determined as 1.01 µg/mL (≈ 3.85 µM); in the experiment on MCF7 [1] it was 0.34 µg/mL (≈ 1.3 µM); in the experiment on HCT-116 [2], 0.49 µg/mL (≈ 1.87 µM); in the experiment with HeLa [3] it was 0.6 µg/mL (≈ 2.29 µM). For the same compound, the result with MCF7 [4], in the experiment with MCF7 [5] and with MCF7 [6] was Active.
